ChEMBL document CHEMBL1649151, “Urinary bactericidal activity of Doripenem versus that of levofloxacin in patients with complicated urinary tract infections or pyelonephritis” (Antimicrob Agents Chemother, 2009)
Values after ≈ are worked out from the molar mass of the structure shown.

How the values were obtained:
Escherichia coli [1] = assay: Antimicrobial activity against Escherichia coli 1889646 B-F isolated from patient with pyelonephritis assessed as >3-log reduction in urinary bacterial titer after 20 hrs; assay type: functional, Urine
Outline: (§1)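 Urine was collected on day 3 of i.v. therapy (steady state) over 4-h intervals from infusion start (0–4 to 20–24 h), stored at –80°C and sterile filtered. It was serially diluted twofold (1:0 up to 1:131,072) in the patient's own pre-dose drug-free urine. Microdilution used a final inoculum of 1.0 x 10^6 to 9.5 x 10^6 CFU/ml, incubated 18 h at 37°C in air. 10 µl was subcultured onto 5% blood Columbia agar for 24 h at 37°C. The bactericidal endpoint was >99.9% (>3-log) kill, reported as a reciprocal titer.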

[2] = tested on: Staphylococcus haemolyticus; assay: Antimicrobial activity against Staphylococcus haemolyticus 1949819 B-M isolated from patient with pyelonephritis assessed as >3-log reduction in urinary bacterial titer after 12 hrs; assay type: functional, Urine
Escherichia coli [3] = assay: Antimicrobial activity against Escherichia coli 2297257 B-W isolated from patient with pyelonephritis assessed as urinary bactericidal titer
Escherichia coli [4] = assay: Antimicrobial activity against Escherichia coli 1949825 B-K isolated from patient with pyelonephritis assessed as >3-log reduction in urinary bacterial titer after 16 hrs; assay type: functional, Urine
Outline: (§2)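 Patient urine was collected on day 3 of i.v. therapy (steady state) over 4-h intervals after infusion start, stored at –80°C, and sterile filtered. It was twofold serially diluted (1:0 to 1:131,072) in the patient's own pre-dose drug-free urine, inoculated to 1.0 x 10^6–9.5 x 10^6 CFU/ml, and incubated for 18 h at 37°C. Subcultures were grown on blood agar for 24 h. The UBT is the reciprocal of the highest dilution giving >99.9% kill.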

Enterococcus faecalis [5] = assay: Antimicrobial activity against Enterococcus faecalis 2215770 B-T isolated from patient with pyelonephritis assessed as >3-log reduction in urinary bacterial titer after 4 hrs; assay type: functional, Urine
Outline: (§3)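 Urine was collected before dosing and on day 3 of i.v. therapy (steady state), in 4-h intervals from infusion start (0–4 to 20–24 h), stored at −80°C and sterile filtered. It was serially diluted twofold (1:0 to 1:131,072) in the patient's drug-free pre-dose urine. Microdilution used an inoculum of 1.0 x 10^6–9.5 x 10^6 CFU/ml, incubated 18 h at 37°C, then subcultured 24 h on blood agar. The endpoint was >99.9% kill, reported as reciprocal titer.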

Escherichia coli [6] = assay: Antimicrobial activity against Escherichia coli 1889646 B-F isolated from patient with pyelonephritis assessed as >3-log reduction in urinary bacterial titer after 12 hrs; assay type: functional, Urine; outline: as §1
Escherichia coli [7] = assay: Antimicrobial activity against Escherichia coli 2297257 B-W isolated from patient with pyelonephritis by Etest; assay type: functional
Escherichia coli [8] = assay: Antimicrobial activity against Escherichia coli 1889646 B-F isolated from patient with pyelonephritis assessed as >3-log reduction in urinary bacterial titer after 8 hrs; assay type: functional, Urine; outline: as §1
Escherichia coli [9] = assay: Antimicrobial activity against Escherichia coli 1889645 B-I isolated from patient with pyelonephritis assessed as >3-log reduction in urinary bacterial titer after 16 hrs; assay type: functional, Urine; outline: as §1
Escherichia coli [10] = assay: Antimicrobial activity against Escherichia coli 1821385 B-C isolated from patient with pyelonephritis assessed as >3-log reduction in urinary bacterial titer after 8 hrs; assay type: functional, Urine; outline: as §1
[11] = T>MIC in Prevotella spp.-infected patient at 250 to 1000 mg/kg administered every 8 hrs; assay type: functional; settings: dose mg/kg 250-1000; pooled result: one value given for 10 cell lines, strains, targets or settings
Escherichia coli [12] = assay: Antimicrobial activity against Escherichia coli 2062717 B-P isolated from patient with pyelonephritis assessed as >3-log reduction in urinary bacterial titer after 24 hrs; assay type: functional, Urine
Escherichia coli [13] = assay: Antimicrobial activity against Escherichia coli 2297257 B-W isolated from patient with pyelonephritis assessed as >3-log reduction in urinary bacterial titer after 16 hrs; assay type: functional, Urine
Escherichia coli [14] = assay: Antimicrobial activity against Escherichia coli 1821385 B-C isolated from patient with pyelonephritis assessed as >3-log reduction in urinary bacterial titer after 24 hrs; assay type: functional, Urine; outline: as §1
Escherichia coli [15] = assay: Antimicrobial activity against Escherichia coli 2297257 B-W isolated from patient with pyelonephritis assessed as >3-log reduction in urinary bacterial titer after 8 hrs; assay type: functional, Urine
Escherichia coli [16] = assay: Antimicrobial activity against Escherichia coli 1949825 B-K isolated from patient with pyelonephritis by Etest; assay type: functional
Pseudomonas aeruginosa = assay: Antimicrobial activity against Pseudomonas aeruginosa 1821383 B-E isolated from patient with pyelonephritis assessed as >3-log reduction in urinary bacterial titer after 4 hrs; assay type: functional, Urine
[17] = tested on: Staphylococcus epidermidis; assay: Antimicrobial activity against Staphylococcus epidermidis 2297262-9 B-V isolated from patient with pyelonephritis by Etest; assay type: functional
Enterococcus faecalis [18] = assay: Antimicrobial activity against Enterococcus faecalis 2215767-10 B-S isolated from patient with pyelonephritis assessed as >3-log reduction in urinary bacterial titer after 8 hrs; assay type: functional, Urine; outline: as §3
[19] = tested on: Staphylococcus epidermidis; assay: Antimicrobial activity against Staphylococcus epidermidis 1949822 B-J isolated from patient with pyelonephritis assessed as >3-log reduction in urinary bacterial titer after 8 hrs; assay type: functional, Urine
Enterococcus faecalis [20] = assay: Antimicrobial activity against Enterococcus faecalis 2297262-10 B-V isolated from patient with pyelonephritis assessed as >3-log reduction in urinary bacterial titer after 12 hrs; assay type: functional, Urine; outline: as §3
Enterococcus faecalis [21] = assay: Antimicrobial activity against Enterococcus faecalis 2215767-10 B-S isolated from patient with pyelonephritis assessed as >3-log reduction in urinary bacterial titer after 4 hrs; assay type: functional, Urine; outline: as §3
Escherichia coli [22] = assay: Antimicrobial activity against Escherichia coli 2062716 B-R isolated from patient with pyelonephritis assessed as >3-log reduction in urinary bacterial titer after 12 hrs; assay type: functional, Urine; outline: as §2
Staphylococcus aureus [23] = assay: Antimicrobial activity against Staphylococcus aureus 1889640 A-Z isolated from patient with pyelonephritis assessed as >3-log reduction in urinary bacterial titer after 12 hrs; assay type: functional, Urine
Enterococcus faecalis [24] = assay: Antimicrobial activity against Enterococcus faecalis 2297262-10 B-V isolated from patient with pyelonephritis assessed as >3-log reduction in urinary bacterial titer after 24 hrs; assay type: functional, Urine; outline: as §3
Staphylococcus aureus [25] = assay: Antimicrobial activity against Staphylococcus aureus 1889640 A-Z isolated from patient with pyelonephritis assessed as >3-log reduction in urinary bacterial titer after 16 hrs; assay type: functional, Urine
Escherichia coli [26] = assay: Antimicrobial activity against Escherichia coli 1780064 A-X isolated from patient with pyelonephritis assessed as >3-log reduction in urinary bacterial titer after 24 hrs; assay type: functional, Urine; outline: as §1
Serratia marcescens [27] = assay: Antimicrobial activity against Serratia marcescens 2297260 B-U isolated from patient with pyelonephritis assessed as >3-log reduction in urinary bacterial titer after 12 hrs; assay type: functional, Urine
Staphylococcus aureus [28] = assay: Antimicrobial activity against Staphylococcus aureus 1889640 A-Z isolated from patient with pyelonephritis assessed as >3-log reduction in urinary bacterial titer after 4 hrs; assay type: functional, Urine
Escherichia coli [29] = assay: Antimicrobial activity against Escherichia coli 1821386 B-D isolated from patient with pyelonephritis assessed as >3-log reduction in urinary bacterial titer after 24 hrs; assay type: functional, Urine; outline: as §1
[30] = tested on: Staphylococcus epidermidis; assay: Antimicrobial activity against Staphylococcus epidermidis 1949822 B-J isolated from patient with pyelonephritis assessed as >3-log reduction in urinary bacterial titer after 24 hrs; assay type: functional, Urine
Serratia marcescens [31] = assay: Antimicrobial activity against Serratia marcescens 2297260 B-U isolated from patient with pyelonephritis assessed as >3-log reduction in urinary bacterial titer after 16 hrs; assay type: functional, Urine
Escherichia coli [32] = assay: Antimicrobial activity against Escherichia coli 2062716 B-R isolated from patient with pyelonephritis assessed as >3-log reduction in urinary bacterial titer after 4 hrs; assay type: functional, Urine; outline: as §2

C[C@@H](O)[C@H]1C(=O)N2C(C(=O)O)=C(S[C@@H]3CN[C@H](CNS(N)(=O)=O)C3)[C@H](C)[C@H]12 [DORIPENEM]
urinary bactericidal titer (Escherichia coli [1]): 65500 | urinary bactericidal titer [2]: 1024 reciprocal titer | urinary bactericidal titer (Escherichia coli [3]): 4096 reciprocal titer | urinary bactericidal titer (Escherichia coli [4]): 2048 reciprocal titer | urinary bactericidal titer (Enterococcus faecalis [5]): 2048 reciprocal titer | urinary bactericidal titer (Escherichia coli [6]): 32800 reciprocal titer | MIC (Escherichia coli [7]): 0.015 µg/mL (≈ 0.0357 µM) | urinary bactericidal titer (Escherichia coli [8]): 32800 reciprocal titer | urinary bactericidal titer (Escherichia coli [9]): 32800 titer | urinary bactericidal titer (Escherichia coli [10]): 256 reciprocal titer | fT>MIC [11]: 35% | urinary bactericidal titer (Escherichia coli [12]): 2048 reciprocal titer | urinary bactericidal titer (Escherichia coli [13]): 4096 reciprocal titer | urinary bactericidal titer (Escherichia coli [14]): 256 reciprocal titer | urinary bactericidal titer (Escherichia coli [15]): 2048 reciprocal titer | MIC (Escherichia coli [16]): 0.03 µg/mL (≈ 0.0713 µM)

C[C@H]1COc2c(N3CCN(C)CC3)c(F)cc3c(=O)c(C(=O)O)cn1c23.C[C@H]1COc2c(N3CCN(C)CC3)c(F)cc3c(=O)c(C(=O)O)cn1c23.O [LEVOFLOXACIN]
urinary bactericidal titer (Pseudomonas aeruginosa): 32 reciprocal titer | MIC [17]: > 32 µg/mL | urinary bactericidal titer (Enterococcus faecalis [18]): 0 reciprocal titer | urinary bactericidal titer [19]: 4 reciprocal titer | urinary bactericidal titer (Enterococcus faecalis [20]): 0 reciprocal titer | Time (Enterococcus faecalis [21]): 0 h | urinary bactericidal titer (Escherichia coli [22]): 512 reciprocal titer | urinary bactericidal titer (Staphylococcus aureus [23]): 128 reciprocal titer | Time (Enterococcus faecalis [24]): 0 h | urinary bactericidal titer (Staphylococcus aureus [25]): 128 reciprocal titer | urinary bactericidal titer (Escherichia coli [26]): 128 reciprocal titer | urinary bactericidal titer (Serratia marcescens [27]): 128 reciprocal titer | urinary bactericidal titer (Staphylococcus aureus [28]): 256 reciprocal titer | urinary bactericidal titer (Escherichia coli [29]): 2048 reciprocal titer | urinary bactericidal titer [30]: 1 reciprocal titer | urinary bactericidal titer (Serratia marcescens [31]): 128 reciprocal titer | urinary bactericidal titer (Escherichia coli [32]): 1024 reciprocal titer
